Measurements: ChEMBL document CHEMBL1127533, “Presynaptic cholinergic modulators as potent cognition enhancers and analgesic drugs. 2. 2-Phenoxy-, 2-(phenylthio)-, and 2-(phenylamino)alkanoic acid esters” (J Med Chem, 1994)
Activity calls are given as the source filed them.

Assays:
Mus musculus [1] = assay: Analgesic potency was evaluated as effective dose after subcutaneous administration.; type: functional
Method in brief: (§1)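 Mouse hot-plate assay after Woolfe, with the plate held at 52.5 ± 0.1 °C and a 45 s cutoff. Groups held 8–20 mice. Analgesic potency is expressed as the ED50.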

Mus musculus [2] = organism: Mus musculus; assay: Analgesic activity in male albino Swiss-Webster mice in hotplate test; type: functional; design: unit not given here; method in brief: as §1
Mus musculus [3] = organism: Mus musculus; assay: Compound was evaluated for analgesic activity, in male albino Swiss-Webster mice with hotplate test and maximum level of analgesia reached is evaluated; type: functional
Method in brief: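 Mouse hot-plate at 52.5 ± 0.1 °C with a 45 s cutoff. Each compound was given at its maximal nontoxic dose, defined as no visible behavioural change to blinded observers. Efficacy = (max reaction time − pretest)/(same for morphine-HCl 8 mg/kg sc) × 100.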

[4] = target: Muscarinic acetylcholine receptor; assay: The compound is evaluated for binding affinity against central muscarinic receptor by using [3H]- QNB as radioligand; type: protein assay
Mus musculus [5] = assay: Analgesic potency was evaluated as Effective Dose 50 after subcutaneous administration. Standard error given in parenthesis; type: functional; conditions: sc; method in brief: as §1
[6] = Mus musculus, sc, read-out: ED50

| SMILES | ED50 (Mus musculus [1]; [6]) [mg/kg] | Analgesic activity (Mus musculus [2]) | other results |
| --- | --- | --- | --- |
| CC(Oc1ccc(C#N)cc1)C(=O)OC1CC2CCC(C1)N2C.O=C(O)/C=C\C(=O)O (stereo not drawn) | 31 | 53 | – |
| CC(Sc1ccc(F)cc1)C(=O)OC1CC2CCC(C1)N2C (stereo not drawn) | 15 | 41 | – |
| CCC(Sc1ccccc1)C(=O)OC1CC2CCC(C1)N2C (single isomer, unassigned; (+)) | 16 | 86 | – |
| CC(Oc1ccc(Cl)c2ccccc12)C(=O)OC1CC2CCC(C1)N2C (stereo not drawn) | – | inactive | – |
| C[C@@H](Sc1ccc(Cl)cc1)C(=O)OC1CC2CCC(C1)N2C (stereo partly drawn) | 14 | 61 | – |
| CC(Oc1ccc(C(F)(F)F)cc1)C(=O)OC1CC2CCC(C1)N2C (stereo not drawn) | 26 | 44 | – |
| CCC(Oc1ccc(Cl)c2ccccc12)C(=O)OC1CC2CCC(C1)N2C (stereo not drawn) | – | inactive | – |
| CC(Oc1ccc(F)cc1)C(=O)OC1CC2CCC(C1)N2C.O=C(O)/C=C\C(=O)O (racemic) | 33 | 91 | – |
| CC(C(=O)OC1CC2CCC(C1)N2C)C(=O)c1ccc(Cl)cc1 (stereo not drawn) | 34 | 30 | – |
| CSc1ccc(OC(C)C(=O)OC2CC3CCC(C2)N3C)cc1.O=C(O)/C=C\C(=O)O (stereo not drawn) | 43 | 21 | – |
| CCC(Oc1ccc(Cl)cc1)C(=O)OC1CC2CCC(C1)N2CC (stereo not drawn) | 32 | 45 | – |
| CC(Oc1ccc([S+](C)[O-])cc1)C(=O)OC1CC2CCC(C1)N2C (stereo not drawn) | – | inactive | – |
| CC[C@H](Sc1ccc(Cl)cc1)C(=O)OC1CC2CCC(C1)N2C (stereo partly drawn) | 14 | 38 | – |
| CC(C(=O)OC1CC2CCC(C1)N2C)N(C)c1ccc(Cl)cc1.O=C(O)/C=C\C(=O)O (stereo not drawn) | 29 | 86 | – |
| CC(Oc1ccc(-c2ccccc2)cc1)C(=O)OC1CC2CCC(C1)N2C (stereo not drawn) | – | inactive | – |
| CCC(C(=O)OC1CC2CCC(C1)N2C)N(C)c1ccc(Cl)cc1.O=C(O)/C=C\C(=O)O (stereo not drawn) | 38 | 85 | – |
| CCC(Oc1ccc2cc(Br)ccc2c1)C(=O)OC1CC2CCC(C1)N2C.O=C(O)/C=C\C(=O)O (stereo not drawn) | 42 | 32 | – |
| CC(COC1CC2CCC(C1)N2C)Sc1ccc(Cl)cc1 (stereo not drawn) | – | inactive | – |
| CCC(Oc1ccc(F)cc1)C(=O)OC1CC2CCC(C1)N2C (stereo not drawn) | 37 | 94 | – |
| CC(C)C(Oc1ccc(Cl)cc1)C(=O)OC1CC2CCC(C1)N2C (stereo not drawn) | – | inactive | – |
| CCC(Oc1ccccc1)C(=O)OC1CC2CCC(C1)N2C (stereo not drawn) | 31 | 35 | – |
| CC(Oc1ccc(Cl)cc1)C(=O)OC1CCN(C)CC1 (stereo not drawn) | – | inactive | – |
| CN1C2CCC1CC(OC(=O)C(C)(C)Oc1ccc(Cl)cc1)C2 (stereo not drawn) | 23 | 52 | – |
| CC(Oc1ccc(Cl)cc1)C(=O)OC1CC2CCC(C1)N2C.O=C(O)/C=C\C(=O)O (racemic) | 32 | – | Analgesic activity (Mus musculus [3]): 90 |
| CC(Oc1ccc2cc(Br)ccc2c1)C(=O)OC1CC2CCC(C1)N2C (stereo not drawn) | – | inactive | – |

| SMILES | ED50 (Mus musculus [1]; [6]) [mg/kg] | Analgesic activity (Mus musculus [2]) | other results |
| --- | --- | --- | --- |
| C[C@@H](Oc1ccc(Cl)cc1)C(=O)OC1CC2CCC(C1)N2C (stereo partly drawn) | 16 | 68 | – |
| CC(Oc1ccccc1Cl)C(=O)OC1CC2CCC(C1)N2C (stereo not drawn) | – | inactive | – |
| CN1C2CCC1CC(OC(=O)C(Oc1ccc(Cl)cc1)c1ccccc1)C2 (stereo not drawn) | – | inactive | – |
| CC(Oc1ccc(Cl)c(Cl)c1)C(=O)OC1CC2CCC(C1)N2C.O=C(O)/C=C\C(=O)O (stereo not drawn) | 22 | 50 | – |
| CC(Oc1ccc(Cl)cc1)C(=O)NC1CC2CCC(C1)N2C.Cl (stereo not drawn) | 36 | 33 | – |
| CCC(Oc1ccc(Cl)cc1)C(=O)OC1CCN(C)CC1 (stereo not drawn) | – | inactive | – |
| CC[C@@H](Sc1ccc(Cl)cc1)C(=O)OC1CC2CCC(C1)N2C (stereo partly drawn) | 11 | 64 | – |
| CC(COC1CC2CCC(C1)N2C)Oc1ccc(Cl)cc1 (stereo not drawn) | 44 | 64 | – |
| CN1C2CCC1CC(OC(=O)C(Cc1ccccc1)Oc1ccc(Cl)cc1)C2 (stereo not drawn) | – | inactive | – |
| CCC(COC1CC2CCC(C1)N2C)Oc1ccc(Cl)cc1 (stereo not drawn) | – | inactive | – |
| Cc1ccc(SC(C)C(=O)OC2CC3CCC(C2)N3C)cc1.O=C(O)/C=C\C(=O)O (stereo not drawn) | 7 | 33 | – |
| CCC(Oc1ccc(Cl)cc1)C(=O)OC1CC2CCC(C1)N2C.O=C(O)/C=C\C(=O)O (racemic) | 20 | 99 | Ki [4]: 174 nM |
| CC[C@@H](Oc1ccc(Cl)cc1)C(=O)OC1CC2CCC(C1)N2C (stereo partly drawn) | 14 | 89 | – |
| CN1C2CCC1CC(OC(=O)CCOc1ccccc1)C2.O=C(O)/C=C\C(=O)O (stereo not drawn) | – | – | ED50 (Mus musculus [5]): 22 mg/kg; Analgesic activity (Mus musculus [3]): 28 |
| CC(Oc1ccc(Cl)cc1)C(=O)OC1CC2CCC(C1)N2 (stereo not drawn) | – | inactive | – |
| CC(C)C(Sc1ccc(Cl)cc1)C(=O)OC1CC2CCC(C1)N2C.O=C(O)/C=C\C(=O)O (stereo not drawn) | 41 | 41 | – |
| CCC(Oc1ccc(Cl)cc1)C(=O)OCCCN(C)C (stereo not drawn) | – | inactive | – |
| CC(Oc1cccc(Cl)c1)C(=O)OC1CC2CCC(C1)N2C (stereo not drawn) | 26 | 62 | – |
| CCN(CC)CC#CCOC(=O)C(C)Oc1ccc(Cl)cc1 (stereo not drawn) | – | inactive | – |
| CC(Nc1ccccc1)C(=O)OC1CC2CCC(C1)N2C.Cl (stereo not drawn) | 32 | 74 | – |
| CN1C2CCC1CC(OC(=O)COc1ccccc1)C2 (stereo not drawn) | – | inactive | – |
| CC(Oc1ccccc1)C(=O)OC1CC2CCC(C1)N2C (stereo not drawn) | – | inactive | – |
| C[C@@H](Oc1ccc(F)cc1)C(=O)OC1CC2CCC(C1)N2C (stereo partly drawn) | 21 | 106 | – |
| Cc1cc(OC(C)C(=O)OC2CC3CCC(C2)N3C)ccc1Cl (stereo not drawn) | – | inactive | – |
| C[C@H](Sc1ccc(Cl)cc1)C(=O)OC1CC2CCC(C1)N2C (stereo partly drawn) | 16 | 34 | – |

| SMILES | ED50 (Mus musculus [1]; [6]) [mg/kg] | Analgesic activity (Mus musculus [2]) | other results |
| --- | --- | --- | --- |
| CCC(Oc1ccc2ccccc2c1)C(=O)OC1CC2CCC(C1)N2C (stereo not drawn) | – | inactive | – |
| CC(Sc1ccc(Br)cc1)C(=O)OC1CC2CCC(C1)N2C (stereo not drawn) | 35 | 33 | – |
| CC(Oc1ccc(C(C)(C)C)cc1)C(=O)OC1CC2CCC(C1)N2C (stereo not drawn) | – | inactive | – |
| CCC(Oc1ccc(Cl)cc1)C(=O)OCC#CCN(CC)CC (stereo not drawn) | – | inactive | – |
| CC(Sc1ccc(Cl)cc1)C(=O)OC1CC2CCC(C1)N2C.O=C(O)/C=C\C(=O)O (racemic) | 19 | 72 | – |
| CC(Oc1ccc2ccccc2c1)C(=O)OC1CC2CCC(C1)N2C.O=C(O)/C=C\C(=O)O (stereo not drawn) | 34 | 86 | – |
| CC(=O)OCC(Oc1ccc(Cl)cc1)C(=O)OC1CC2CCC(C1)N2C (stereo not drawn) | 23 | 25 | – |
| CCC(Oc1cccc2ccccc12)C(=O)OC1CC2CCC(C1)N2C (stereo not drawn) | – | inactive | – |
| CC(C(=O)OC1CC2CCC(C1)N2C)[S+]([O-])c1ccccc1 (stereo not drawn) | – | inactive | – |
| CC(Oc1ccc(Cl)cc1)C(=O)OC1CC2CCC(C1)N2C.O=C(O)/C=C\C(=O)O (stereo in doubt; 12) | – | 26 | ED50 (Mus musculus [1]): 21 mg/kg |
| C[C@H](Oc1ccc(Cl)cc1)C(=O)OC1CC2CCC(C1)N2C (stereo partly drawn) | 17 | 37 | – |
| CC(Sc1ccccc1)C(=O)OC1CC2CCC(C1)N2C.O=C(O)/C=C\C(=O)O (stereo not drawn) | 30 | 62 | – |
| CC(Oc1ccc(Br)cc1)C(=O)OC1CC2CCC(C1)N2C (stereo not drawn) | 31 | 86 | – |
| C[C@H](Oc1ccc(F)cc1)C(=O)OC1CC2CCC(C1)N2C (stereo partly drawn) | 23 | 65 | – |
| CCC(COC1CC2CCC(C1)N2C)Sc1ccc(Cl)cc1 (stereo not drawn) | 39 | 53 | – |
| CC(Oc1ccc(Cl)cc1)C(=O)OC1CC2CCC(C1)N2Cc1ccccc1 (stereo not drawn) | – | inactive | – |
| CC(Nc1ccc(Cl)cc1)C(=O)OC1CC2CCC(C1)N2C (stereo not drawn) | 31 | 33 | – |
| CCN(CC)CCOC(=O)C(C)Oc1ccc(Cl)cc1 (stereo not drawn) | – | inactive | – |
| CC[C@H](Oc1ccc(Cl)cc1)C(=O)OC1CC2CCC(C1)N2C (stereo partly drawn) | 18 | 56 | – |
| CCN1C2CCC1CC(OC(=O)C(C)Oc1ccc(Cl)cc1)C2.O=C(O)/C=C\C(=O)O (stereo not drawn) | 42 | 42 | – |
| CC(Oc1cccc2ccccc12)C(=O)OC1CC2CCC(C1)N2C (stereo not drawn) | – | inactive | – |
| CCC(Sc1ccc(Cl)cc1)C(=O)OC1CC2CCC(C1)N2C (racemic) | 20 | 79 | – |
| CCC(Sc1ccccc1)C(=O)OC1CC2CCC(C1)N2C (racemic) | – | 103 | ED50 (Mus musculus [1]): 18 mg/kg; Ki [4]: 22.7 nM |
| CCC(Sc1ccccc1)C(=O)OC1CC2CCC(C1)N2C (stereo in doubt; (-)-42) | – | 53 | ED50 (Mus musculus [1]): 13 mg/kg |
